Source: PubChem (The Scripps Research Institute Molecular Screening Center)
This is a sample that favours compounds with a hit; in the whole collection about 2.4% have one here.
NPY Y1 blocker: antagonists of human neuropeptide Y receptor Y1; P25929; HEK293-CNG Y1 cells, membrane potential fluorescence; NPY at EC95, then isoproterenol; inhibition, % at 3.6 µM; 200,000 compounds, 1% hits; AID 1040;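 active = inhibition above the campaign mean inhibition of all tested compounds plus 3 SD, cut at about 20% in these data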
Target sequence (P25929 whole entry, looked up): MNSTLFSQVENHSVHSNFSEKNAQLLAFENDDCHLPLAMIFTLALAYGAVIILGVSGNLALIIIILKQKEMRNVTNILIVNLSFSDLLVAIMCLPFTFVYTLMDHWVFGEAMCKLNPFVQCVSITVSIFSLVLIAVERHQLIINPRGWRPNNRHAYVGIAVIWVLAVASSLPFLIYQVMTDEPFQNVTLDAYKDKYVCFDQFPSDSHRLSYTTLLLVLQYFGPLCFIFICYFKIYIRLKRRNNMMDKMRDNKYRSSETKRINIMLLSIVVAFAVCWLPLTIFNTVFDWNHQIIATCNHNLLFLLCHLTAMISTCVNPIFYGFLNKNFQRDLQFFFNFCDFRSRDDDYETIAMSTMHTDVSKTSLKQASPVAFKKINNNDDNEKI
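Test system: HEK293 cells co-expressing NPY Y1 receptor and cyclic-nucleotide gated channel; Also added: NPY (25 nM), isoproterenol (1 µM), Ro 20-1724 (25 µM); Compound dosing: one concentration, 3.6 µM, in 0.4% DMSO; Timing: dye 3 h, compound 60 min room temperature, stimulation 45 min; Technique: Membrane-potential fluorescent dye readout.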
NPY1 pot ag: human NPY-Y1 potentiation or agonism, primary screen; 220,000 compounds, 0.37% hits; activation, % at 3.6 µM; P25929; NPY-Y1 expressing cells, potentiator/agonist activation; in the data active = activation above about 33%, passing the limit was not always enough;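 also: cells stimulated with NPY at EC10 then isoproterenol at EC100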
NPY-Y2 PAM-ag: human NPY-Y2 potentiation or agonism, primary screen. 220,000 compounds, 0.45% hits. cells expressing NPY-Y2, potentiator/agonist read-out. P49146. activation, % at 3.6 µM; in the data active = activation above about 27%;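 also: cells stimulated with NPY near EC25 plus isoproterenol at EC100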
S1P4 agonist: agonists of human S1P4 receptor. 220,000 compounds, 0.35% hits. S1P4-expressing cell line, agonist reporter assay. activation, % at 4.98 µM; in the data active = activation above about 11%
NPY-Y2 antag: antagonists of human neuropeptide Y receptor Y2; AID 793; inhibition, % at 2.7 µM; NPY-Y2 expressing cells, antagonist mode; P49146; 140,000 compounds, 0.99% hits; in the data active = inhibition above about 17%
S1P4 antagonist: antagonists of human S1P4 receptor; O95977; S1P4-expressing cells, antagonist mode, reporter read-out; inhibition, % at 4.98 µM; 220,000 compounds, 0.26% hits; in the data active = inhibition above about 29%
Large screens that a line does not name were inactive.

CCOC(=O)C1=C(C)Nc2nc(C)nn2C1c1cc(OC)ccc1OC (configuration not stated)	none
O=C(NCc1cccnc1)C(=O)NCC1OCCCN1S(=O)(=O)c1ccccc1 (configuration not stated)	none
CN(C)CCn1c(C(=O)Nc2ccccc2)cc2ccccc21	NPY Y1 blocker 38, NPY-Y2 antag 20
COc1ccc(CNCc2ccco2)cc1OCc1ccccc1	none
CCC(CC)C1C(C#N)=C(N)Oc2n[nH]c(-c3ccccc3)c21 (configuration not stated)	NPY1 pot ag 49, NPY-Y2 PAM-ag 38
C=CCNC(=O)/C(C#N)=C\c1cc(Cl)c(O)c(OCC)c1	none
CCOc1ccc(-n2c(=S)sc3c(=O)[nH]c(SCC(=O)C(C)(C)C)nc32)cc1	none (no result: NPY-Y2 antag)
CC(C)c1nc(SCC(=O)Nc2c[nH]c(=O)[nH]c2=O)c2cnn(-c3ccccc3)c2n1	none (no result: NPY-Y2 antag)
COC(=O)C(Cc1ccc(O)cc1)NC(=O)C12CC3CC(CC(C3)C1)C2 (configuration not stated)	NPY1 pot ag 51, NPY-Y2 PAM-ag 63 (no result: NPY-Y2 antag)
Cc1ccccc1NC(=S)N(Cc1ccccc1)Cc1cccs1	NPY Y1 blocker 22 (no result: NPY-Y2 antag)
CCCOc1ccc2oc(=O)c3c(c2c1)CCCN3C(=O)CN1CCN(C(=O)c2ccco2)CC1	none
Fc1ccc(-c2nnsc2Sc2ccccn2)cc1	none (no result: NPY-Y2 antag)
O=Cc1ccnc(-c2ccc(OC(=O)c3ccco3)cc2)n1	none (no result: NPY-Y2 antag)
CCOC(=O)COc1ccc(S(=O)(=O)N2CCN(c3ccc(OC)cc3)CC2)cc1	none (no result: NPY-Y2 antag)
c1ccc(C2c3[nH]c4ccccc4c3CCN2Cc2cccn2-c2ccccn2)nc1 (configuration not stated)	none (no result: NPY Y1 blocker, NPY-Y2 antag)
N#CC1=C(N)Oc2n[nH]c(-c3ccccc3)c2C1c1ccsc1 (configuration not stated)	NPY Y1 blocker 36
COc1ccc(CCNC(=O)c2ccc3ccccc3n2)cc1OC	NPY Y1 blocker 20 (no result: NPY-Y2 antag)
CC1(C)c2ssc(=S)c2-c2ccccc2N1C(=O)CSC1=NCCS1	NPY-Y2 PAM-ag 34
CCCC(=O)N(CCN(Cc1ccccc1)C(=O)CCC)Cc1ccccc1	NPY Y1 blocker 56, NPY-Y2 antag 25
COc1ccc(-c2csc(NC(=O)c3ccccc3NS(=O)(=O)c3ccc(F)c(F)c3)n2)cc1	NPY1 pot ag 70, NPY-Y2 PAM-ag 94 (no result: NPY-Y2 antag)
COc1ccc(OCC(O)Cn2c(=N)n(CCN3CCCCC3)c3ccccc32)cc1 (configuration not stated)	NPY Y1 blocker 34, NPY-Y2 antag 19
O=C1Nc2ccccc2/C1=N\N=C\C1=C(N2CCOCC2)C(=C\c2ccccc2)/CC1	NPY1 pot ag 46, NPY-Y2 PAM-ag 42
Cc1ccc(OCC(O)Cn2c(=N)n(CCN3CCCCC3)c3ccccc32)cc1 (configuration not stated)	NPY Y1 blocker 62, NPY-Y2 antag 46
CC(C)OP(=O)(OC(C)C)/C(C=O)=N\Nc1ccc([N+](=O)[O-])cc1	NPY1 pot ag 51, NPY-Y2 PAM-ag 53 (no result: NPY Y1 blocker, NPY-Y2 antag)
N#C/C(C(=O)N1CCOCC1)=C1/SC(Cc2ccccc2Cl)C(=O)N1c1ccccc1 (configuration not stated)	none
CC(C)c1ccc(/C=N/NC(=O)c2cccc(S(=O)(=O)N3CCOCC3)c2)cc1	none (no result: NPY-Y2 antag)
CCOc1ccccc1NC(=O)CN(C)S(=O)(=O)c1cnc[nH]1	none (no result: NPY-Y2 antag)
COc1ccc(Cl)cc1Nc1nc(-c2sc(NC(=O)c3ccco3)nc2C)cs1	none
Cn1nccc1NS(=O)(=O)c1ccc(NC(=O)C(F)(F)F)cc1	none (no result: NPY Y1 blocker, NPY-Y2 antag)
CC(=O)Nc1ccc(S(C)(=O)=O)c(C)c1	none
Cc1ccc(-n2nnnc2SCC(=O)Nc2ccccc2N2CCCCC2)cc1C	NPY Y1 blocker 48, NPY-Y2 antag 28
O=S(=O)(NCc1ccc2c(c1)OCO2)c1ccc2oc3ccccc3c2c1	NPY Y1 blocker 21, NPY-Y2 antag 19
CC1=CC(C)(C)N(C(=O)C(C)N2C(=O)c3ccccc3C2=O)c2c(C)cc(C)cc21 (configuration not stated)	NPY Y1 blocker 28, NPY-Y2 antag 18
CCOC(=O)c1ccc(N2C(=O)c3n[nH]c(C)c3C2c2cccnc2)cc1 (configuration not stated)	none
CCOC(=O)C(C)(C)N(Cc1ccc(Cl)cc1)S(=O)(=O)c1ccc(Cl)c([N+](=O)[O-])c1	NPY1 pot ag 65, NPY-Y2 PAM-ag 66
